TRPN1 ag: zebrafish TRPN1 channel agonists, primary screen, cell-based, HEK293, calcium fluorescence; transient receptor potential cation channel N1 (TRPN1/NompC), Danio rerio; HEK293 zebrafish TRPN1-YFP, Fluo-8 calcium fluorescence; 100% = response to 87 µM carbachol; activation, % at 3 µM; 220,000 tested, 0.18% active; AID 1424, 2008;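 active = activation above its plate's cutoff, the mean activation of test wells on that plate plus 3 SD, cut at about 19% in these data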
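Assay system: Zebrafish TRPN1-YFP in HEK293 cells | Incubation: Dye loading 1 h at 37 °C, then 30 min room temperature | Measured by: Kinetic Fluo-8 fluorescence, ex 470-495, em 515-575 nm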
OX1R antag-1: OX1R (HCRTR1) antagonists, primary screen, fluorescence, CHO/OX1R cells, Fluo-8 calcium, orexin A. AID 434989, 2010. inhibition, % at 5 µM. Orexin/Hypocretin receptor type 1 (Homo sapiens), O43613. Fluo-8 calcium fluorescence. 330,000 tested, 0.43% active;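 active = inhibition above its plate's threshold, mean inhibition of all tested compounds on the plate plus 3 SD, cut at about 37% in these data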
TRPML3 ag: human TRPML3 channel agonists, primary screen, cell-based, HEK293 TRPML3-YFP, Fluo-8 calcium fluorescence, 3 µM; Mucolipin-3 (Homo sapiens), Q8TDD5; 100% = the carbachol control signal; activation, % at 3 µM; 220,000 tested, 0.29% active; AID 1448, 2008;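 active = activation above its plate's cutoff, the mean activation of the plate's test wells plus 3 SD, cut at about 12% in these data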
Target sequence (Q8TDD5 whole entry, looked up): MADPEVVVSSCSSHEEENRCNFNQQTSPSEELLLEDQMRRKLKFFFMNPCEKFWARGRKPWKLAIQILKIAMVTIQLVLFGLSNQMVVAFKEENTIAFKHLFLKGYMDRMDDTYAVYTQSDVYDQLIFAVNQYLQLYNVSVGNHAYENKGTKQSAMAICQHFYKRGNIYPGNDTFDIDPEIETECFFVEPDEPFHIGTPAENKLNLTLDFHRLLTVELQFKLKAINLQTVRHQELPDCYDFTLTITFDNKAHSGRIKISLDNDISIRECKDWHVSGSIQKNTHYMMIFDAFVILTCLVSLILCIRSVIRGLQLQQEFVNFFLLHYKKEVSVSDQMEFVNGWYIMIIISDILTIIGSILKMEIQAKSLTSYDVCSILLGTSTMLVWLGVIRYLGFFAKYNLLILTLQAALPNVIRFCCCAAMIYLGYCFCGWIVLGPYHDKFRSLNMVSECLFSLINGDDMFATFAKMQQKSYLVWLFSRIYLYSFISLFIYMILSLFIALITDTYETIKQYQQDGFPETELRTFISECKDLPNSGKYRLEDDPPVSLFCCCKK
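Material: HEK293 cells stably carrying human TRPML3-YFP; compound dosing: single dose, 3 µM final nominal compound, 0.3% DMSO final; incubation: 1-h 37 °C dye load, 5-s basal, 120-s post-compound reads; technique: Fluo-8 intracellular calcium fluorescence, excitation 470-495 nm, emission 515-575 nm; read-out basis: percent activation from peak-to-basal fluorescence ratio, scaled between DMSO and carbachol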
CHO parental Ca: ATP-evoked calcium signal inhibitors, parental CHO, primary screen, counter-screen for OX1R antagonist project, cell-based, fluorescence, Fluo-8 calcium dye | parental CHO-K1, ATP-induced calcium, Fluo-8 fluorescence | inhibition, % at 5.6 µM | 330,000 tested, 0.63% active;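 active = inhibition above that plate's mean sample inhibition plus 3 SD, cut at about 26% in these data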
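Measured by: calcium-sensitive Fluo-8 fluorescence / Test system: CHO parental line / Controls: ATP-challenged DMSO wells low, unchallenged DMSO wells high / Measure: % inhibition / Compound: single nominal dose of 5.6 µM per compound / Replicates: single well per compound, no replicates / Reagent: ATP as calcium-mobilizing challenge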
OX1R antag-2: antagonists of human orexin 1 receptor (OX1R); Orexin/Hypocretin receptor type 1 (Homo sapiens), O43613; OX1R-expressing cells, FRET antagonist read-out; inhibition, % at 6.6 µM; 330,000 tested, 1.8% active; AID 485270, 2010; in the data active = inhibition mostly above about 38%, no sharp cut-off; inactive = mostly below about 40%
Hits are given with their value; - = inactive; . = not tested or not shown; ! = not active in a repeat. In the library only some 2.5% were active in any assay of this set; here they are far more common.

SMILES	TRPN1 ag	OX1R antag-1	TRPML3 ag	CHO parental Ca	OX1R antag-2
Cc1cnc(C(=O)OC(C)C(=O)Nc2ccc3c(c2)OCCO3)cn1 (centres undefined)	.	-	.	-	-
O=C(Nc1ccc(N2CCOCC2)cc1N1CCOCC1)c1ccc([N+](=O)[O-])cc1Cl	.	-	.	-	-
COc1ccc(OC)c(C(=O)NC(CC(N)=O)c2ccc(N3CCN(c4ccc(F)cc4)CC3)c([N+](=O)[O-])c2)c1 (centres undefined)	.	-	.	-	-
C[n+]1ccc(/C=N/Nc2nc(Cl)c(C#N)c(Cl)c2Cl)cc1	-	-	-	-	54
COc1ccc(NC(=O)c2cc(Br)ccc2Cl)c([N+](=O)[O-])c1	-	-	-	31	-
Cc1ccc(S(=O)(=O)N2CCCN(c3nc4cc(C)ccc4cc3C#N)CC2)cc1	-	-	-	-	48
CCNC(=S)N=Nc1c(O)[nH]c2ccc([N+](=O)[O-])cc12	-	-	-	-	46.3
CSc1ccc(CN(C)C(=O)C2CCN(C(=O)Nc3ccccc3)CC2)cc1	.	-	.	-	-
COc1ccccc1C(=O)OCC#CCSc1nnc(-c2cccc3ccccc23)o1	.	-	.	-	49
O=C(NCc1ccco1)c1cccn2c(=O)c3sccc3nc12	-	-	-	-	42
CN(C)/C=C/C1=CC(=O)CC(C)(C)C1	-	-	-	-	-
CN(C(=O)COC(=O)c1cc2ccccc2oc1=O)C1CCCCC1	.	-	.	-	27.5
C/C(=N\NC(=O)c1nnn(-c2nonc2N)c1CN(C)c1ccccc1)c1ccccc1O	.	-	.	-	55
CC(=O)OCCNC(=O)c1cc2ccccc2oc1=O	-	-	-	-	70
CC(=O)c1c2c3c(c(Br)ccc3n(C)c1=O)C(=O)c1ccccc1-2	.	-	.	-	56
O=C1N=C(N2CCOCC2)S/C1=C\c1ccncc1	-	-	-	-	39.1
C=CCn1c(SCC(=O)c2cc(C)n(C(C)COC)c2C)nc2sc(C)c(C)c2c1=O (centres undefined)	-	-	-	36	-
CC(=O)Nc1ccc(NC(=O)CS(=O)(=O)c2cn(CC(=O)N3CCC(C)CC3)c3ccccc23)cc1	.	-	.	-	-
N=c1c(C(=O)NCCc2ccccc2)cc2c(=O)n3ccccc3nc2n1Cc1ccco1	.	-	.	-	-
CC(OC(=O)[C@@H](NC(=O)c1ccco1)C(C)C)C(=O)Nc1ncc(Cl)cc1Cl (some centres undefined)	.	-	.	-	-
O=C(Nc1cccc(C(F)(F)F)c1)c1cc(-c2ccc(F)cc2)on1	-	-	-	58	-
Cc1[nH]c(=O)[nH]c(=O)c1/C=N/NC(=O)[C@H](C)N	-	-	-	-	-
O=C(NCc1ccccc1Cl)[C@@H]1CCCN1S(=O)(=O)c1ccc(Cl)cc1	.	-	.	-	-
CCOc1ccc2[nH]c3c(N4CCc5ccccc5C4)ncnc3c2c1	-	-	-	-	-
COc1ccc(-c2ccc3nnc(SCC(=O)N4CCCC4)n3n2)cc1	.	-	.	-	55
SMILES	TRPN1 ag	OX1R antag-1	TRPML3 ag	CHO parental Ca	OX1R antag-2
O=[N+]([O-])c1ccc(C[n+]2ccccc2)cc1	.	-	.	-	-
CC(=O)Nc1ccc(S(=O)(=O)NNC(=O)c2ccc([N+](=O)[O-])cc2)cc1	.	-	.	-	-
CCC(Sc1nc(-c2ccccc2)c(-c2ccccc2)[nH]1)C(=O)O (centres undefined)	.	-	.	-	-
O=C1NCCN/C1=C\C(=O)c1ccc(Cl)cc1	-	-	-	-	-
Cc1cc(C)nc(/N=C(\N)Nc2ccc(OCCC(C)C)cc2)n1	.	94	.	68	-
CCC(C)(C)NC(=O)CN(C(=O)c1csnn1)c1cccc2c1CCCC2	-	-	-	-	-
COCCN1CCN(C(=O)c2ccc3c(c2)S(=O)(=O)c2ccccc2C3=O)CC1	.	-	.	-	66
O=C(CSc1nc2ccc(NC(=O)CSc3nnnn3Cc3ccccc3)cc2s1)Nc1ccccc1	-	-	-	-	-
CCOC(=O)c1ccc(NC(=O)c2cccc(S(=O)(=O)N3CCOCC3)c2)cc1	-	-	-	33	-
COc1ccc(OC[C@@H](O)CNC(=O)c2cccc3c2C(=O)c2ccc(Cl)cc2S3(=O)=O)cc1	.	-	.	-	42
COc1ccc(N2C(=O)C(CN3CCN(C)CC3)C2c2ccccc2)cc1 (centres undefined)	-	-	-	-	-
Cc1c(Cl)cccc1NC(=O)CSc1nc(=O)n(CCCN2CCOCC2)c2c1CCC2	.	-	.	-	-
CC(C)N(C(=O)CSc1nc2ccccc2n1-c1ccccc1)C(C)C	-	-	-	-	55
CCOC(=O)c1ccc(N2CCN(c3ccccc3F)CC2)c(NC(=O)Nc2ccccc2)c1	-	-	-	39	-
O=C(CSc1nnc2ccc(-c3cccnc3)nn12)Nc1ccc(F)cc1	.	-	.	-	-
CSc1nnc2c(n1)OC(C)N(C(=O)c1ccccc1)c1ccccc1-2 (centres undefined)	-	-	-	-	-
COc1ccc(C2/C=C\CN(C(=O)Nc3ccc(C(F)(F)F)cc3)CC(=O)N2Cc2ccc(F)cc2)cc1 (centres undefined)	.	-	.	60	-
CN(C(=O)c1ccccc1OCc1ccc(Cl)cc1)c1ccccc1	.	-	.	-	-
COc1cc([N+](=O)[O-])cc(/C=N\NC(=O)C2COc3ccccc3O2)c1O (centres undefined)	-	-	-	-	-
O=C(NC1=C(NC2CCS(=O)(=O)C2)C(=O)c2ccccc2C1=O)c1ccccc1 (centres undefined)	-	-	-	-	73
O=c1[nH]nc(-c2ccc(NCCO)c([N+](=O)[O-])c2)c2ccccc12	.	-	.	-	41.0
N#Cc1cccc(S(=O)(=O)NNC(=O)C23CC4CC(CC(C4)C2)C3)c1	.	-	.	-	-
COc1ccc(NC(=O)CS(=O)(=O)Cc2ccccc2)c([N+](=O)[O-])c1	.	-	.	-	50
COc1cc(NC(=O)COc2cc(O)c3c(c2)OC(C)(C)CC3=O)cc(OC)c1OC	.	-	.	82	71
CCOC(=O)c1cnc(SCC(=O)NNC(=O)c2ccco2)nc1N	.	-	.	-	-
SMILES	TRPN1 ag	OX1R antag-1	TRPML3 ag	CHO parental Ca	OX1R antag-2
Cc1cccc(Cn2nc(C)cc2NC(=O)CCCn2ccc([N+](=O)[O-])n2)c1	-	-	-	-	-
Cc1c(-c2ccc(O)cc2)nc2nc(-c3ccccc3)c(-c3ccccc3)nn12	-	99	-	90	-
Cn1c(=O)c2c(ncn2CC(=O)Nc2nc(-c3ccc(F)c(F)c3)cs2)n(C)c1=O	-	-	-	99	-
COc1ccc2c(C(=O)NCc3ccc4c(c3)OCO4)c(-c3ccc(S(C)(=O)=O)cc3)sc2c1	.	-	.	-	-
O=C(Nc1ccccc1O)C(c1ccccc1)c1ccccc1	.	-	.	67	-
N#Cc1nc(COc2ccccc2)oc1N1CCCCCC1	-	-	-	54.1	-

Screening data from PubChem BioAssay.
